Data on 19 molecules can be found in ChEMBL document CHEMBL2163325, “Discovery of phosphoinositide 3-kinases (PI3K) p110β isoform inhibitor 4-[2-hydroxyethyl(1-naphthylmethyl)amino]-6-[(2S)-2-methylmorpholin-4-yl]-1H-pyrimidin-2-one, an effective antithrombotic agent without associated bleeding and insulin resistance” (Bioorg Med Chem Lett, 2012).

For data set [1], the species on record is Homo sapiens. Briefly: Selectivity ratio of IC50 for human PI3K p110alpha to IC50 for human PI3K p110beta.
The nature of data set [2]: Lipophilicity, log D of the compound at pH 7.4 by HPLC analysis. It counts as physicochemical. The following applies: buffer. The method, boiled down: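 LogD measured at pH 7.4 by HPLC.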
Data set [3] deals with Phosphatidylinositol 4,5-bisphosphate 3-kinase catalytic subunit alpha isoform (Homo sapiens, UniProt P42336). Briefly: Inhibition of human recombinant His6-tagged PI3K p110alpha expressed in baculovirus infected cells using DiC8-PI(4,5)P2 as substrate after 20 mins by AlphaScreen assay. A general note: In Alpha technology, singlet oxygen from a donor bead excites a nearby acceptor bead.
Chain of Phosphatidylinositol 4,5-bisphosphate 3-kinase catalytic subunit alpha isoform (P42336 whole entry, canonical isoform): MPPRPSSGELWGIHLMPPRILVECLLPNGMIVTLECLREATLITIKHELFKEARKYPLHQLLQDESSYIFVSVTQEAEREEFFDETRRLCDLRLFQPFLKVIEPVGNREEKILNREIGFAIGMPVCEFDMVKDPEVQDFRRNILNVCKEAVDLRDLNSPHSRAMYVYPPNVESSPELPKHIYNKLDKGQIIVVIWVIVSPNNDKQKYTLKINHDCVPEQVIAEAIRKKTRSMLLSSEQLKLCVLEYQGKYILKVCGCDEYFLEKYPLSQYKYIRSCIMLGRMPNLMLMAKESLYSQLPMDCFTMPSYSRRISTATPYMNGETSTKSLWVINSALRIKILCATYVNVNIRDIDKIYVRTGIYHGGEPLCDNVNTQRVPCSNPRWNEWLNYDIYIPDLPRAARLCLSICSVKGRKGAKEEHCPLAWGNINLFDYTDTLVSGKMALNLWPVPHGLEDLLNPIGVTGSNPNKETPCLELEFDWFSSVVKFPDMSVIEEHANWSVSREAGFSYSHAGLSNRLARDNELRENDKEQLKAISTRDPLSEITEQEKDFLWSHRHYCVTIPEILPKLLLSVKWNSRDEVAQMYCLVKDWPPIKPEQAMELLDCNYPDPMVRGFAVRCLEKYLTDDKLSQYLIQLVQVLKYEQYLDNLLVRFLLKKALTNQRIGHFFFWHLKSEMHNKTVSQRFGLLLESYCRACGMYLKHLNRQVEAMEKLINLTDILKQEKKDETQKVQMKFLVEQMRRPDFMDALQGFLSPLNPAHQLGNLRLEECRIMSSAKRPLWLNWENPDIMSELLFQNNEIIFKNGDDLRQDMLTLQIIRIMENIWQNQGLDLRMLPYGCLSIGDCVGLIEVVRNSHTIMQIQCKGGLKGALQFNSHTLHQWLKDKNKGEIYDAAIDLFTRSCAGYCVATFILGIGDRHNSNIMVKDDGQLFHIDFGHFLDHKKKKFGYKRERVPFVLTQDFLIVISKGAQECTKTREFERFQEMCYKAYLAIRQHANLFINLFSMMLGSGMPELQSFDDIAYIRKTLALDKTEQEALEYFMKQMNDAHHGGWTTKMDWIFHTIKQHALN

For data set [4], the target named is Phosphatidylinositol 4,5-bisphosphate 3-kinase catalytic subunit beta isoform (Homo sapiens, UniProt P42338). The data set can be described thus: Inhibition of human recombinant His6-tagged PI3K p110beta expressed in baculovirus infected cells using DiC8-PI(4,5)P2 as substrate after 20 mins by AlphaScreen assay.
Chain of Phosphatidylinositol 4,5-bisphosphate 3-kinase catalytic subunit beta isoform (P42338 whole entry, canonical isoform): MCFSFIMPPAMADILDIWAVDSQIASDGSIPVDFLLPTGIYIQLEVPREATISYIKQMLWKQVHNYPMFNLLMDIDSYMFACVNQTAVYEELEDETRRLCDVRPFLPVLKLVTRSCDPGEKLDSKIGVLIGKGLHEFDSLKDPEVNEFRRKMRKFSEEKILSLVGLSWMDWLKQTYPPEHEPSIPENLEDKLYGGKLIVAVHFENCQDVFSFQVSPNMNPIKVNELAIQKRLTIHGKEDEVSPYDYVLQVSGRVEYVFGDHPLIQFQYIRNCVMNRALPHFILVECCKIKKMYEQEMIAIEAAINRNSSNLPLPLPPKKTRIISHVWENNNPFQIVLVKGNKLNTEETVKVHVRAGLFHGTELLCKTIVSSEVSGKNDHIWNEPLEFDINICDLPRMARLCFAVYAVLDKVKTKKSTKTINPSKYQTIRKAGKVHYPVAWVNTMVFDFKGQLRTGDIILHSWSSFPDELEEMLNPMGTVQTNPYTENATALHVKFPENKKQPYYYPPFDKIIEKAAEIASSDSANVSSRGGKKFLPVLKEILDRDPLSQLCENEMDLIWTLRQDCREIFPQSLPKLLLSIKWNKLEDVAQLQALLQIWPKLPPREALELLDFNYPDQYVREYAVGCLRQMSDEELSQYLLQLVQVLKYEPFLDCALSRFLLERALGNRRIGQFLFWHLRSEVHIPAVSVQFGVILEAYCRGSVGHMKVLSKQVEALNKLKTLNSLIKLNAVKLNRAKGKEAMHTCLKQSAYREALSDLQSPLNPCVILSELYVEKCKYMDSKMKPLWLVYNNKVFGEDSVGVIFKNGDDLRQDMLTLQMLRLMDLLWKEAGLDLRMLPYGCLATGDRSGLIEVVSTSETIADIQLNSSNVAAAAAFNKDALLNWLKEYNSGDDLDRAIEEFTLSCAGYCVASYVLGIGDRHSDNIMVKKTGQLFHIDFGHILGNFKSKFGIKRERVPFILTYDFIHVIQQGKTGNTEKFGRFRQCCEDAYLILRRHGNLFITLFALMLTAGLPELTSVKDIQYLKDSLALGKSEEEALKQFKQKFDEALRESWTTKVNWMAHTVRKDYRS
Data set [5] in a line: Toxicity in human adipocytes assessed as inhibition of insulin-induced glucose uptake. Type of data set: cell-based, Adipocyte.
Data set [6] has as its system Rattus norvegicus. The data set can be described thus: Toxicity in overnight fasted Sprague-Dawley rat assessed as induction of insulin resistance administered as 30 mins infusion. It counts as organism-based. The following applies: in vivo, iv, 0.5 h. Put shortly: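 Overnight fasted SD rats (N = 6) infused with 4 consecutive escalating doses, each over 30 min. Blood taken at the end of each interval for plasma exposure, glucose and insulin. HOMA index is glucose × insulin, normalized to vehicle controls (N = 4) and pretreatment medians. Mean ± SEM.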

Data set [7] addresses Cytochrome P450 3A4 (Homo sapiens, UniProt P08684). Briefly: Inhibition of CYP3A4. Type of data set: ADME.
Data set [8] deals with Cytochrome P450 2C9 (Homo sapiens, UniProt P11712). Briefly: Inhibition of CYP2C9. It counts as ADME.
Chain of Cytochrome P450 2C9 (P11712 whole entry): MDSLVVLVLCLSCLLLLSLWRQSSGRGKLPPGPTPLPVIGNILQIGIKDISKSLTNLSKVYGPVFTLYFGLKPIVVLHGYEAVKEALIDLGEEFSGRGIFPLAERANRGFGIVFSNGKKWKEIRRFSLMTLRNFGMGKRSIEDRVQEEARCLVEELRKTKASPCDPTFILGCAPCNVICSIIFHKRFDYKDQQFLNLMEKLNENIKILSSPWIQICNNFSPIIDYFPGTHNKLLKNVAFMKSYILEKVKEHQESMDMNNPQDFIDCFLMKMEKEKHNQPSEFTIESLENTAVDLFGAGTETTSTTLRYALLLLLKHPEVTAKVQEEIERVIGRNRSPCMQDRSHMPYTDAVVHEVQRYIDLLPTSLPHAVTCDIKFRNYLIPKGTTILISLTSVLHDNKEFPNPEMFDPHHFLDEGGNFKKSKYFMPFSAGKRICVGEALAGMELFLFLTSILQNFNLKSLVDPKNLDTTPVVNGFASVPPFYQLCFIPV

Chain of Cytochrome P450 3A4 (P08684 whole entry): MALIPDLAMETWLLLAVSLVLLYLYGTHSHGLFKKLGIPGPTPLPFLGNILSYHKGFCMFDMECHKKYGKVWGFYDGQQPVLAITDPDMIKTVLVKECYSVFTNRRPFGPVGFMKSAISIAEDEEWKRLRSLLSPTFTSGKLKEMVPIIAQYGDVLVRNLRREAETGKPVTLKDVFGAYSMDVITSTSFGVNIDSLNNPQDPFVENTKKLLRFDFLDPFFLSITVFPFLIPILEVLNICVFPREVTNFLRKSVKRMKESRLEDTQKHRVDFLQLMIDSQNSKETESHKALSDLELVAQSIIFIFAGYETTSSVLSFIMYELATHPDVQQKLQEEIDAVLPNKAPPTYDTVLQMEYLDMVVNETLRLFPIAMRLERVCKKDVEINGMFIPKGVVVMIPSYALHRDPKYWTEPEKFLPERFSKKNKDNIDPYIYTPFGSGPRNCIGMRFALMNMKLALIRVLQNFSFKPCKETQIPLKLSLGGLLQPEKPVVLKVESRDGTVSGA

For `CCN(Cc1cccc2ccccc12)c1cc(N2CCOCC2)nc(=O)[nH]1`, the Ratio IC50 in data set [1] was 628. Besides, the logD (as a rule, lipophilicity at a set pH, counting ionised and neutral species) in data set [2] is 2.5. The IC50 – broadly, the concentration at which inhibition is half-maximal – in data set [3] was found to be 82.8 µM; in data set [4], 0.13 µM.
In turn, `COC1CN(c2cc(=O)[nH]c(NCc3cccc4ccccc34)n2)C1` gave a logD in data set [2] of 2.7. Moreover, the IC50 in data set [3] came to 82.6 µM; in data set [4], 24 µM.
Regarding `O=c1nc(N2CCOCC2)cc(N(CCCCO)Cc2cccc3ccccc23)[nH]1`, in data set [1], the Ratio IC50 was found to be 373. In data set [2], this molecule showed a logD of 1.8. The IC50 is 73.7 µM in data set [3] and 0.2 µM in data set [4].
In the case of `CCC(O)CN(Cc1cccc2ccccc12)c1cc(N2CCOCC2)nc(=O)[nH]1` (stereo unspecified), the Ratio IC50 in data set [1] amounted to 690. The molecule also returned a logD in data set [2] of 2.5. In addition, the concentration for half-maximal inhibition (IC50) in data set [3] was 149 µM; in data set [4] it was 0.22 µM.
For `O=c1nc(N2CCOCC2)cc(N(Cc2cccc3ccccc23)CC(O)C(F)(F)F)[nH]1` (stereo unspecified), in that order: 58, 3, 56.9 µM and 0.98 µM.
`C[C@@H]1CN(c2cc(N(CCO)Cc3cccc4ccccc34)[nH]c(=O)n2)CCO1`: in data set [2], the logD worked out at 1.9. Moreover, the IC50 in data set [3] amounted to 349 µM; in data set [4], 1 µM.
On to `CC1CN(c2cc(=O)[nH]c(NCc3cccc4ccccc34)n2)CCO1` (stereo unspecified), for which the Ratio IC50 in data set [1] was determined as 65. In data set [2], this molecule showed a logD of 2.9. The IC50 in data set [3] was determined as 2.2 µM; in data set [4], 0.034 µM.
For the molecule `Cc1cc([C@@H](C)Nc2ccccc2C(=O)O)c2nc(N3CCOCC3)cc(=O)n2c1` [AZD-6482], the IC50 in data set [5] was 4.4 µM. For the same molecule, in data set [6], the Activity entry is “Dose-dependent effect”.
For `CC(C)(CO)CN(Cc1cccc2ccccc12)c1cc(N2CCOCC2)nc(=O)[nH]1`, in data set [1], the Ratio IC50 came to 143. For the same molecule, the logD in data set [2] was found to be 3.15. For the same molecule, the IC50 in data set [3] worked out at 205 µM; in data set [4], 1.4 µM.
As to `O=c1cc(N2CCC(O)CC2)nc(NCc2cccc3ccccc23)[nH]1`, in data set [2], the logD was determined as 1.6. Further, the IC50 in data set [3] stood at 160 µM; in data set [4], 31 µM.
Regarding `O=c1nc(N2CCOCC2)cc(N(CCCO)Cc2cccc3ccccc23)[nH]1`, in data set [1], the Ratio IC50 amounted to 524. Besides, in data set [2], the logD is 1.75. The IC50 in data set [3] was found to be 51.5 µM; in data set [4], 0.1 µM.
With `O=c1cc(-c2cn[nH]c2)nc(NCc2cccc3ccccc23)[nH]1`, in data set [2], the logD was found to be 1.9. Further, the IC50 in data set [3] was determined as 62.3 µM; in data set [4], 11 µM.
For `O=c1nc(N2CCOCC2)cc(N(CCO)Cc2cccc3ccccc23)[nH]1`, the Ratio IC50 in data set [1] worked out at 340. For the same molecule, the logD in data set [2] is 1.55. Further, the figures for the IC50 in data set [3] and in data set [4] were 30.8 µM and 0.09 µM, respectively.
In data set [2], `Cc1cc(-c2cc(=O)[nH]c(NCc3cccc4ccccc34)n2)ccn1` gave a logD of 2.6. Further, the IC50 was 0.7 µM in data set [7], 0.84 µM in data set [3], 0.007 µM in data set [4] and 0.4 µM in data set [8].
Turning to `CC(O)CN(Cc1cccc2ccccc12)c1cc(N2CCOCC2)nc(=O)[nH]1` (stereo unspecified), in data set [1], the Ratio IC50 was 808. In data set [2], this molecule yielded a logD of 2. For the same molecule, the IC50 in data set [3] came out at 112 µM; in data set [4] it was 0.14 µM.
Regarding `CN(C)CCN(Cc1cccc2ccccc12)c1cc(N2CCOCC2)nc(=O)[nH]1`, the Ratio IC50 in data set [1] was more than 26. This molecule returned a logD in data set [2] of 1.4. Moreover, the IC50 in data set [3] was more than 83.3 µM; in data set [4], 3.1 µM.
On the same counts, the results for `CN(C)CCCN(Cc1cccc2ccccc12)c1cc(N2CCOCC2)nc(=O)[nH]1` are more than 64, 1.5, more than 83.3 µM and 1.2 µM.
For the molecule `CN(Cc1cccc2ccccc12)c1cc(N2CCOCC2)nc(=O)[nH]1`, in data set [1], the Ratio IC50 is 355. The same molecule gave a logD in data set [2] of 2.37. The IC50 in data set [3] amounted to 212 µM; in data set [4] it was 0.6 µM.
Consider `O=c1nc(N2CCOCC2)cc(N(Cc2cccc3ccccc23)C2CC2)[nH]1`, for which the Ratio IC50 in data set [1] is 78. This molecule showed a logD in data set [2] of 2.6. Also, the IC50 in data set [3] came to 76 µM; in data set [4] it was 0.97 µM.
